Results as given in PMC4734651 (MedChemComm, 2014).

Molecular target: TrkA (Homo sapiens, UniProt P04629)
Assay: TrkA biochemical screening assay
Conditions: for TrkA activity (in words): qualitative statement; for TrkA affinity increase relative to compound 1a: chlorine at A-region derivatized, compared with 1a; for inhibition at 20 µM: read-out: %TrkA inhibition, 20 μM
In short: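 5FAM-tagged TrkA peptide (1.5 μM final) and ATP (190 μM final) then added. Run to 10–20% conversion in no-inhibitor wells; no-enzyme blanks. Product/substrate peaks separated on chip; percent inhibition calculated.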

Chain of TrkA (P04629 33-796): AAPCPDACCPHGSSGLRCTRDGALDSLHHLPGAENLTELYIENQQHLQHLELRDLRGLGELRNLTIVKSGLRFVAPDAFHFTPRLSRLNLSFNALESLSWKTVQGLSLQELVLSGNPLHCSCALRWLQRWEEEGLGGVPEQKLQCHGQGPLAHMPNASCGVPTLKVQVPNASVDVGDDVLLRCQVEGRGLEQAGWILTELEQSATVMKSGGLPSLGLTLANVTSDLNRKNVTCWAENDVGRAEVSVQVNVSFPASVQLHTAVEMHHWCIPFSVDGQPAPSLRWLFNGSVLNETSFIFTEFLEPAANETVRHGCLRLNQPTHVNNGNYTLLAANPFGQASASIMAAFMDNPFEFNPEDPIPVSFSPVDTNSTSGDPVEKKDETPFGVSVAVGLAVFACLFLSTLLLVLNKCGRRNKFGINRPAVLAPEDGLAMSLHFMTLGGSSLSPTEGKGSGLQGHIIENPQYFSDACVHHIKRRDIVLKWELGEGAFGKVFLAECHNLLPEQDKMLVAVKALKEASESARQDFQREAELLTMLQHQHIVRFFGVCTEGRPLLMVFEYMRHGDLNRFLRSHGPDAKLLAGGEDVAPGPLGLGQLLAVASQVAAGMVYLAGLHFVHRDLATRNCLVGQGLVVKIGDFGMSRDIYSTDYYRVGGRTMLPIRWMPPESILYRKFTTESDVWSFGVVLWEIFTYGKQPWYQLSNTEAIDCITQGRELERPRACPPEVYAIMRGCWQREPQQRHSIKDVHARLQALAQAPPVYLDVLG

Row | Compound | TrkA activity (in words) | TrkA affinity increase relative to compound 1a [times] | other results
1 | CC(C)(C)c1cc(NC(=O)Nc2cccc(Oc3cncc(Cl)n3)c2)no1 [Compound 1a] | not strongly active |  | 
2 | COc1ccc(-c2cncc(Oc3cccc(NC(=O)Nc4cc(C(C)(C)C)on4)c3)n2)cc1 [Compound 9] |  | > 1000 | 
3 | CC(C)(C)c1ccc(NC(=O)Nc2cccc(Oc3cncc(-c4ccsc4)n3)c2)cc1 [Compound 13] | relatively inactive |  | 
4 | CC(C)(C)c1cc(NC(=O)Nc2cccc(Oc3cncc(-c4ccsc4)n3)c2)on1 [Compound 14] | relatively inactive |  | 
5 | CC(C)(C)c1cc(NC(=O)Nc2cccc(Oc3cncc(-c4ccsc4)n3)c2)no1 [Compound 15] |  | > 1000 | 
6 | Cn1nc(C(C)(C)C)cc1NC(=O)Nc1cccc(Oc2cncc(-c3ccsc3)n2)c1 [Compound 16] | relatively inactive |  | 
7 | CC(C)(C)c1cc(NC(=O)Nc2cccc(Oc3cncc(-c4ccc(S(C)(=O)=O)cc4)n3)c2)no1 [Compound 20] |  | > 1000 | 
8 | Cn1cc(-c2cncc(Oc3cccc(NC(=O)Nc4cc(C(C)(C)C)on4)c3)n2)cn1 [Compound 26] |  | > 1000 | 
9 | CC(C)(C)c1cc(NC(=O)Nc2cccc(Oc3cncc(-c4ccc(F)cc4)n3)c2)no1 [Compound 36] |  | > 1000 | 
10 | CC(C)(C)c1cc(NC(=O)Nc2ccc(-c3cncc(Cl)n3)cc2)no1 [Compound 38] |  |  | inhibition at 20 µM: 41.4 ± 3.3%
11 | Cn1cc(-c2cncc(-c3ccc(NC(=O)Nc4cc(C(C)(C)C)on4)cc3)n2)cn1 [Compound 39] | far more potent than their ether linked counterparts |  | increase in TrkA inhibition in comparison to 26 (39 compared with 26): ~ 5 fold; inhibition at 20 µM: 96.1 ± 2.3%
12 | Cn1cc(-c2cncc(-c3ccc(NC(=O)Nc4cc(C(C)(C)C)nn4C)cc3)n2)cn1 [Compound 40] | far more potent than their ether linked counterparts |  | 
